Source: ChEMBL document CHEMBL1155457, “Discovery of the dual orexin receptor antagonist [(7R)-4-(5-chloro-1,3-benzoxazol-2-yl)-7-methyl-1,4-diazepan-1-yl][5-methyl-2-(2H-1,2,3-triazol-2-yl)phenyl]methanone (MK-4305) for the treatment of insomnia” (J Med Chem, 2010)
The source made the active and inactive calls. The calls are words filed in the database; no cut-off is given here.

Experiments:
[1] = Lipophilicity, log P of the compound; type: physicochemical; conditions: octanol/water
Rattus norvegicus [2] = assay: Antiinsomnic activity in Sprague-Dawley rat assessed as decrease in active wake duration at 10 mg/kg/day, po […]; type: functional, organism-based
In short: (§1)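 Rats carried telemetry implants recording ECoG/EMG (sampled at 500 Hz) and had recovered at least 2 weeks after surgery. They were on a 12:12 light cycle with lights off at 04:00. After 2 days of vehicle habituation, four rats were dosed by oral gavage in 20% aqueous TPGS at 09:00, 5 h into the active phase. The design was a one-week crossover against vehicle. Recording ran 23 h; stages were auto-scored in 30-min bins, averaged over 7 days and compared by mixed-model ANOVA at each time point.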

Rattus norvegicus [3] = assay: Antiinsomnic activity in Sprague-Dawley rat assessed as increase in rapid-eye movement at 10 mg/kg/day, po measured with 3 to 4 hrs post last dose; type: functional, organism-based; in short: as §1
Rattus norvegicus [4] = assay: Antiinsomnic activity in Sprague-Dawley rat assessed as increase in delta sleep duration at 10 mg/kg/day, po measured with 3 to 4 hrs post last dose; type: functional, organism-based; in short: as §1
Rattus norvegicus [5] = assay: Antiinsomnic activity in Sprague-Dawley rat assessed as decrease in light sleep duration at 10 mg/kg/day, po measured with 3 to 4 hrs post last dose; type: functional, organism-based; in short: as §1
[6] = Drug level in Sprague-Dawley rat plasma at 10 mg/kg/day, po after 1 hr; type: ADME, organism-based; set-up: route oral; conditions: read-out: Drug uptake
[7] = Drug level in Sprague-Dawley rat CSF at 10 mg/kg/day, po after 1 hr; type: ADME, organism-based, Cerebrospinal fluid; set-up: route oral; conditions: read-out: Drug uptake
[8] = Fraction unbound in rat plasma; type: ADME, cell-free
[9] = Clearance in dog at 0.5 mg/kg, iv; type: ADME, organism-based, Canis lupus familiaris; set-up: dose 0.5 mg/kg, route intravenous; conditions: in vivo
In short: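 Dogs received an IV dose with DMSO as vehicle (n = 3). Clearance was derived from plasma pharmacokinetics.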

[10] = Oral bioavailability in dog at 3 mg/kg; type: ADME, organism-based, Canis lupus familiaris; conditions: in vivo
[11] = Oral bioavailability in rat at 10 mg/kg; type: ADME, organism-based; conditions: in vivo
[12] = Clearance in rat at 10 mg/kg, iv; type: ADME, organism-based; set-up: dose 10 mg/kg, route intravenous; conditions: in vivo
Liver microsomes = assay: Idiosyncratic toxicity in human liver microsomes assessed GSH-derived reactive electrophilic adduct formation at 10 uM after 60 mins by UPLC/HRMS analysis relative to labetalol; set-up: species or system Microsome; conditions: 1 h
In short: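 Pooled human liver microsomes (1 mg/mL protein) were incubated 60 min at 37 °C in 100 mM potassium phosphate pH 7.4. The mix held 10 μM compound, 1 mM MgCl2, 1 mM EDTA, 5 mM GSH and 1 mM NADPH. After quenching, GSH adducts were detected by UPLC/HRMS. Summed adduct peak areas were divided by the labetalol internal-standard area.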

Orexin receptor type 2 [13] = biological target: T1, Orexin receptor type 2 (Homo sapiens, UniProt O43614); assay: Displacement of [3H](S)-N-(2-(1H-pyrrol-1-yl)phenyl)-1-(2-(1-methyl-1H-benzo[d]imidazol-2-ylthio)acetyl)pyrrolidine-2-carboxamide from human OX2R expressed in CHO cells after 3 hrs by scintillation counting; type: cell-based
T1 sequence (O43614 whole entry): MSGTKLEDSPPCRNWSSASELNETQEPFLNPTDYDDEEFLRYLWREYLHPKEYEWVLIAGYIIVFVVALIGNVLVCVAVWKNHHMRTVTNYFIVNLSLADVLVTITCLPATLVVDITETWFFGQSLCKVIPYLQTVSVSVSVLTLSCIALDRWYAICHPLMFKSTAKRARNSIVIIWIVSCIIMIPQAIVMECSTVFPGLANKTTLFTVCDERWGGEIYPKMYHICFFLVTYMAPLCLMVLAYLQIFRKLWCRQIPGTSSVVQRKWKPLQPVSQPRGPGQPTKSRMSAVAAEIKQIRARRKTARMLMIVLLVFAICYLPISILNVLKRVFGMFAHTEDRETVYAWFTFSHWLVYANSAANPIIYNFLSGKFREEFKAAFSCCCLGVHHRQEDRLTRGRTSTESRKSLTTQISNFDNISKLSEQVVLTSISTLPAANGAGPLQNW

[14] = Volume of distribution at steady state in rat at 2 mg/kg, iv; type: ADME, organism-based; set-up: dose 2 mg/kg, route intravenous; conditions: in vivo, read-out: Vdss
In short: (§2)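 IV PK in DMSO vehicle: rat at 2 mg/kg, dog at 0.5 mg/kg. Clearance, Vd_ss and terminal half-life were derived from plasma levels.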

[15] = Terminal half life in rat at 2 mg/kg, iv; type: ADME, organism-based; set-up: dose 2 mg/kg, route intravenous; conditions: in vivo, read-out: beta t1/2 (converted); in short: as §2
[16] = AUC in rat at 100 mg/kg, po; type: ADME, organism-based; set-up: dose 100 mg/kg, route oral; conditions: plasma
In short: (§3)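 Rats dosed orally by gavage as the HCl salt in 20% TPGS. Plasma drug levels were followed to give AUC, Cmax and oral bioavailability.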

[17] = Cmax in rat at 100 mg/kg, po; type: ADME, organism-based; set-up: dose 100 mg/kg, route oral; conditions: in vivo; in short: as §3
[18] = Oral bioavailability in rat at 100 mg/kg; type: ADME, organism-based; conditions: in vivo; in short: as §3
[19] = Volume of distribution at steady state in dog at 0.5 mg/kg, iv; type: ADME, organism-based, Canis lupus familiaris; set-up: dose 0.5 mg/kg, route intravenous; conditions: in vivo, read-out: Vdss; in short: as §2
[20] = Terminal half life in dog at 0.5 mg/kg, iv; type: ADME, organism-based, Canis lupus familiaris; set-up: dose 0.5 mg/kg, route intravenous; conditions: in vivo, read-out: beta t1/2 (converted); in short: as §2
[21] = AUC in dog at 3 mg/kg, po; type: ADME, organism-based, Canis lupus familiaris; set-up: dose 3 mg/kg, route oral; conditions: plasma
[22] = Cmax in dog at 3 mg/kg, po; type: ADME, organism-based, Canis lupus familiaris; set-up: dose 3 mg/kg, route oral; conditions: in vivo
[23] = biological target: T2, Orexin/Hypocretin receptor type 1 (Homo sapiens, UniProt O43613); assay: Displacement of [3H](S)-N-(biphenyl-2-yl)-1-(2-(1-methyl-1H-benzo[d]imidazol-2-ylthio)acetyl)pyrrolidine-2-carboxamide from human OX1R expressed in CHO cells after 3 hrs by scintillation counting; type: cell-based
T2 sequence (O43613 whole entry): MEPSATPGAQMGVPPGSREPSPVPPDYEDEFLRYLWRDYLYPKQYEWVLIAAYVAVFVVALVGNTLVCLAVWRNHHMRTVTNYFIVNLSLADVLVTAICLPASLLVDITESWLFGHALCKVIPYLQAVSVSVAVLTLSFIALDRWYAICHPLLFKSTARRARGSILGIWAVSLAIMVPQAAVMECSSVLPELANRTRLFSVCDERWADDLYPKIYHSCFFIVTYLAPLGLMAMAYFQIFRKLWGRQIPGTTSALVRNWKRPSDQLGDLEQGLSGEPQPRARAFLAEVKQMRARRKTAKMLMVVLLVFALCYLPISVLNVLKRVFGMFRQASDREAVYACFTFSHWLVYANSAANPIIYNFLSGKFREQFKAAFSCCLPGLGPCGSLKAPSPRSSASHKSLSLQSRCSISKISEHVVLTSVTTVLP

[24] = biological target: T2, Orexin/Hypocretin receptor type 1; assay: Displacement of [3H]N-cyclobutyl-5-methyl-N-(2-(1-methyl-1H-benzo[d]imidazol-2-ylthio)ethyl)-2-(2H-1,2,3-triazol-2-yl)benzamide from human OX1R expressed in CHO cells after 20 hrs by scintillation counting; type: cell-based
[25] = biological target: T2, Orexin/Hypocretin receptor type 1; assay: Antagonist activity at human OX1R expressed in CHO cells assessed as inhibition of orexin-A-induced intracellular calcium mobilization after 5 mins by FLIPR assay; type: functional, cell-based
Orexin receptor type 2 [26] = biological target: T1, Orexin receptor type 2; assay: Antagonist activity at human OX2R expressed in CHO cells assessed as inhibition of orexin-A-induced intracellular calcium mobilization after 5 mins by FLIPR assay; type: functional, cell-based

SMILES	Activity (Rattus norvegicus [2])	Activity (Rattus norvegicus [3])	Activity (Rattus norvegicus [4])	Activity (Rattus norvegicus [5])	clearance [9]	bioavailability [10]	Ratio (Liver microsomes)	Ki (Orexin receptor type 2 [13])	Ki [23]	Ki [24]	IC50 [25]	IC50 (Orexin receptor type 2 [26])	further results
Cc1ccc(-n2nccn2)c(C(=O)N2CCN(c3ncc4cc(F)ccc4n3)CC[C@H]2C)c1	Active	Active	Active	Active	5.2 mL/min/kg	37%	–	–	–	–	–	–	logP [1]: 3; concentration at 1 h [6]: 20 nM; concentration at 1 h [7]: 1000 nM; fraction unbound [8]: 0.03; bioavailability [11]: 47%; clearance [12]: 33 mL/min/kg
Cc1ccc(-n2nccn2)c(C(=O)N2CCCN(c3ncc4ccccc4n3)CC2)c1	Active	Active	Active	Active	11.6 mL/min/kg	–	5	0.59 nM	–	–	–	–	Vd [14]: 1.08 L/kg; half-life [15]: 21 min; AUC [16]: 1.5 µM·h; Cmax [17]: 650 nM; bioavailability [18]: 2%; Vd [19]: 0.86 L/kg; half-life [20]: 76.8 min; AUC [21]: 1.81 µM·h; Cmax [22]: 1440 nM
C[C@@H]1CCN(c2ncc3ccccc3n2)CCN1C(=O)c1ccccc1-n1nccn1	–	–	–	–	6.4 mL/min/kg	–	–	0.47 nM	6.2 nM	6.2 nM	26 nM	18 nM	–
C[C@@H]1CCN(c2cnc3cc(F)c(F)cc3n2)CCN1C(=O)c1ccccc1-n1nccn1	–	–	–	–	4.9 mL/min/kg	15%	3.7	0.25 nM	1.8 nM	1.8 nM	28 nM	32 nM	–
